Test results published in article PMC6437231 (Diabetes Therapy, 2019).

What was measured:
[1] = type: in vivo, human; details: final two-compartment model
Summary of the method: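 Plasma semaglutide (LC–MS/MS) from 353 subjects in 9 trials with s.c. and i.v. dosing. Mixed-effects two-compartment model with first-order absorption and elimination; i.v. doses treated as a central bolus. Log-normal inter-individual variability on ka, CL, Q, Vc and Vp; (weight/85 kg) exponent on CL, Q, Vc and Vp; product strength (1, 1.34, 3, 10 mg/mL) on ka. Covariates kept at 10% alpha; CWRES >6 excluded; log-additive residual error.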

[2] = type: in vivo, human; details: one-compartment model, 7 multiple-dose trials, s.c.
Summary of the method: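 Steady-state s.c. plasma data from seven multiple-dose trials, with dose escalation 0.25 > 0.5 > 1.0 mg (one trial to 1.5 mg). One-compartment mixed-effects model parameterised as CL/F, V/F and ka, each with inter-individual variability. […] Log-additive residual error; values with CWRES >6 excluded.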

[3] = ref [6], cited from earlier work
plasma albumin = details: ref [5]; cited from earlier work
[4] = population PK model; ref [9]; cited from earlier work
[5] = cited from earlier work
[6] = s.c., trial 7 drug product strength
[7] = one-compartment model from phase 3a trials

CC[C@H](C)[C@H](NC(=O)[C@H](Cc1ccccc1)NC(=O)[C@H](CCC(=O)O)NC(=O)[C@H](CCCCNC(=O)COCCOCCNC(=O)COCCOCCNC(=O)CC[C@H](NC(=O)CCCCCCCCCCCCCCCCC(=O)O)C(=O)O)NC(=O)[C@H](C)NC(=O)[C@H](C)NC(=O)[C@H](CCC(N)=O)NC(=O)CNC(=O)[C@H](CCC(=O)O)NC(=O)[C@H](CC(C)C)NC(=O)[C@H](Cc1ccc(O)cc1)NC(=O)[C@H](CO)NC(=O)[C@H](CO)NC(=O)[C@@H](NC(=O)[C@H](CC(=O)O)NC(=O)[C@H](CO)NC(=O)[C@@H](NC(=O)[C@H](Cc1ccccc1)NC(=O)[C@@H](NC(=O)CNC(=O)[C@H](CCC(=O)O)NC(=O)C(C)(C)NC(=O)[C@@H](N)Cc1cnc[nH]1)[C@@H](C)O)[C@@H](C)O)C(C)C)C(=O)N[C@@H](C)C(=O)N[C@@H](Cc1c[nH]c2ccccc12)C(=O)N[C@@H](CC(C)C)C(=O)N[C@H](C(=O)N[C@@H](CCCNC(=N)N)C(=O)NCC(=O)N[C@@H](CCCNC(=N)N)C(=O)NCC(=O)O)C(C)C [semaglutide]
Central volume (Vc) ([1]; 9 trials, body weight 85 kg): 3.59 L
Peripheral volume (Vp) ([1]; 9 trials, body weight 85 kg): 4.10 L
Higher CL in subjects with type 2 diabetes compared to healthy subjects ([1]; 95% CI 9–16%): 12%
Body weight effect on Vc and Vp ([1]; exponent of (weight/85 kg)): 0.923
T2D effect on ka ([1]; factor, T2D vs normoglycaemia): 0.544
Injection site effect on F ([1]; factor, thigh vs abdomen): 0.883
Drug product strength effects on ka, 3 mg [1, 6]: 0.0526
Drug product strength effects on ka, 10 mg [1, 6]: 0.139
Bioavailability estimated by the final model ([1]; s.c., 95% CI 0.80–0.90): 85%
Lower bioavailability when using the thigh compared with the abdomen ([1]; s.c., 95% CI 0.84–0.92): 12%
Total volume of distribution (Vc + Vp) ([1]; typical subject with T2D, 85 kg): approximately 8 L
Absorption rate constant (ka) ([2]; 267 subjects): 0.0296 h⁻¹
Apparent clearance (CL/F), healthy volunteer with body weight of 85 kg [2]: 0.0415 L/h
CL/F for subject with T2D and body weight of 85 kg [3, 7]: 0.0478 L/h
Total volume/F (V/F) [3, 7]: 12.2 L
Inter-individual variability in clearance ([3]; phase 3 analysis, CV): 12.9%
Bound to plasma albumin (plasma albumin): more than 99%

dulaglutide
Greater CL compared to semaglutide [4]: approximately 50%
Interindividual variability, coefficient of variation (CV) for CL [4]: 40.5%
Lower volume of distribution compared to semaglutide [4]: 20%
Slower absorption compared to semaglutide [4]: approximately threefold

liraglutide
Elimination compared with semaglutide ([5]; population PK model, ref [10]): much faster elimination
Bioavailability after administration in the thigh versus the abdomen ([5]; ref [16]): slightly lower
